From PubChem
Arr AP2 block: blocks beta-arrestin peptide binding to AP2 adaptin; FITC-arrestin peptide / GST-AP2 beads, flow cytometry; AP2 beta2 appendage carries R879A mutation; inhibition, % at 10 µM; hit rate 0.31% among 340,000; AID 504490;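 active = inhibition above a set limit, near 3 SD of compounds lacking own fluorescence, cut at about 54% in these data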;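 also: plate controls were DMSO wells for no effect and 5 µM unlabelled arrestin peptide for full effect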
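System: GST-AP2 R879A glutathione beads | Also added: FITC-arrestin peptide, 50 nM | Times: 12 min plus 1 h, RT | Signal: Bead flow cytometry, FITC channel | Buffer or medium: PBS with 0.05% Tween 20 and 0.1% BSA | Read-out basis: Percent drop in bead-associated FITC signal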
Rin1-Abl PPI inh: blocks binding of human Rin1 to Abl; TR-FRET Rin1/Abl binding, biochemical; inhibition, % at 7.35 µM; hit rate 0.4% among 360,000; AID 588664; in the data active = inhibition above about 5%, passing the limit was not always enough
ABHD5-PLIN5 inh: blocks binding of human ABHD5 to perilipin-5 | AID 602281 | Q00G26+Q8WTS1 | inhibition, % at 4 µM | hit rate 0.78% among 360,000 | Split G. princeps luciferase complementation, luminescence, 4 h;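 active = inhibition above the mean inhibition across every tested compound plus 3 SD, cut at about 22% in these data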;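 also: 0% = DMSO only wells and the 100% control is not disclosed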
B2AR ag: agonists of human beta-2 adrenergic receptor inducing internalization; Am2.2-beta2AR cells, FAP receptor internalization, flow cytometry; hit rate 0.43% among 340,000; response, % (concentration not given with the values); P07550;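 active = response above a set limit, near 3 SD of response in nonfluorescent compounds, cut at about 42% in these data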
MBD2 inh: MBD2-methylated oligo binding inhibition. Q9UBB5. TR-FRET, MBD2 binding to methylated oligonucleotide. inhibition, % at 4.4 µM. hit rate 0.31% among 370,000. AID 686964; in the data active = inhibition above about 13%
Target sequence (Q9UBB5 whole entry, looked up): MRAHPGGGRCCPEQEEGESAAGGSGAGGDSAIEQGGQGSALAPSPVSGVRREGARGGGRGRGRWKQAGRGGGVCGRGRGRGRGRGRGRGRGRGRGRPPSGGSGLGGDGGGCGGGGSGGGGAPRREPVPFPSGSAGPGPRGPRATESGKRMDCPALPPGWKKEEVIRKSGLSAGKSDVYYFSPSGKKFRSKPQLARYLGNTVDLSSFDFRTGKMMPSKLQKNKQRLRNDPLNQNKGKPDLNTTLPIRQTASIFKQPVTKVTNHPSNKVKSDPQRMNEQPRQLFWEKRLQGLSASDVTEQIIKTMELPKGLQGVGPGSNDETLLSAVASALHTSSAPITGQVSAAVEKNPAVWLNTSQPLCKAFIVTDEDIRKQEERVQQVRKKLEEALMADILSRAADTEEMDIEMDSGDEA
UHRF1 binding: human UHRF1 methylated DNA binding inhibitors; Q96T88; AID 687016; hit rate 0.75% among 370,000; UHRF1 binding to methylated oligo, TR-FRET; inhibition, % at 4.4 µM; in the data active = inhibition above about 21%;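 also: UHRF1 SRA domain binding a hemimethylated CpG hairpin DNA probe; 0% = median of test compound wells and 100% = reference inhibitor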
Arr AP2 CP1: blocks beta-arrestin peptide binding to human AP2; shares compounds with Arr AP2 block; GST-AP2 beads, FITC arrestin peptide binding, flow cytometry; GST-fused beta2-adaptin appendage, R879A mutant; inhibition, % at 10 µM; hit rate 2% among 1,300;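 active = inhibition above a set limit, roughly 3 SD of non-fluorescent compound noise, cut at about 38% in these data; inactive = inhibition at or below that limit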;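 also: loss of bead fluorescence from 50 nM FITC arrestin peptide bound to appendage; 0% = negative control wells and 100% = excess unlabelled arrestin peptide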
GST-FITC bead: disrupts GST binding to glutathione beads, arrestin-AP2 artifact. shares compounds with Arr AP2 block. GST-fluorescein binding to GSH beads, fluorescence, counter-screen. inhibition, % at 10 µM. hit rate 2% among 1,300. AID 588338;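 active = inhibition above 50%, about 3 SD of the inhibition seen with non-fluorescent compounds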;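 also: fluorescein maleimide labelled GST captured on 4 micron glutathione beads; higher means more loss of bead fluorescence from quenching or blocked binding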
Rin1-Abl confirm: Rin1-Abl interaction inhibition confirmation; shares compounds with Rin1-Abl PPI inh; TR-FRET Rin1-Abl binding, purified proteins; inhibition, % at 7.35 µM; hit rate 49% among 1,300
GFP quench: quenches GFP fluorescence, counter-screen for Rin1-Abl inhibitors; shares compounds with Rin1-Abl PPI inh; inhibitors/quenchers counterscreen; inhibition, % at 6.75 µM; hit rate 8.5% among 1,300;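 also: ABL1-eGFP fusion protein alone without its partner RIN1-SBP; 0% = protein with vehicle and 100% = wells lacking protein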
GFP quench dose: quenches GFP in dose response, Rin1-Abl counter-screen | IC50, µM | GFP fluorescence interference/quenching counterscreen | 230 tested, under 10 active | shares compounds with Rin1-Abl PPI inh; call rule not given here;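 also: ABL1-eGFP fusion protein alone without its RIN1 binding partner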
An asterisk follows results filed as active; / = not tested or not shown. Most compounds without a hit are left out; they make up all but 2.5% or so of the library. Rule as the data show it, unless noted: active = inhibition above about 6.5%; inactive = the rest.

SMILES | Arr AP2 block | Rin1-Abl PPI inh | ABHD5-PLIN5 inh | B2AR ag | MBD2 inh | UHRF1 binding | Rin1-Abl confirm | GFP quench | others
c1ccc2c(c1)cc1ccc3cccc4ccc2c1c34 | 57.2* | 2.3 | 7.3 | 8.6 | 4.3 | 0.7 | / | / | Arr AP2 CP1=11.3;GST-FITC bead=-0.7
CCOP(=O)(Nc1ccc2c(c1)C(=NNC(N)=S)c1ccccc1-2)OCC | 7.9 | -7.3 | -6.1 | 2.4 | 0.5 | -1.5 | / | /
CCCN1CCc2cc(O)cc3c2[C@H]1Cc1ccc(O)c(O)c1-3 | 37.4 | 11.3* | -5.8 | 0.5 | 4.4 | 4.3 | 11.7* | 8.6*
CCC(C)NC(=O)c1c(N)n(CC2CCCO2)c2nc3ccccc3nc12 (stereo not given) | -1.0 | 5.7* | -18.0 | 1.8 | 4.4 | 11.8 | 3.1 | -0.8
CCOC(=O)C1(CCOc2ccccc2)CCN(Cc2ccc(C)s2)CC1 | 57.0* | 0.2 | 4.0 | 4.9 | 5.5 | -0.8 | / | / | Arr AP2 CP1=10.1;GST-FITC bead=-4.5
CN(C)c1ccc(C=C2C(=O)NC(=O)NC2=O)cc1[N+](=O)[O-] | 5.3 | -10.2 | 15.1 | 3.8 | -6.6 | -13.5 | / | /
CN1CCc2cc(O)cc3c2[C@H]1Cc1ccc(O)c(O)c1-3 | 38.9 | 11.3 | -2.6 | -8.5 | -2.6 | 10.5 | / | /
COP(=O)(OC)C(NS(=O)(=O)c1ccccc1)C(Cl)(Cl)Cl (stereo not given) | 39.8 | 8.0* | 3.7 | -0.6 | 2.3 | -2.1 | -0.5 | -0.8
COC(=O)C(O)(c1ccc(NC(=O)c2ccccc2)cc1)C(F)(F)F (stereo not given) | -6.5 | 1.0 | -1.3 | -2.4 | 2.0 | -0.2 | / | /
CCN(CC)C(=O)c1ccc(NC(=O)c2cc(S(=O)(=O)N3CCCCCC3)ccc2OC)cc1 | 4.3 | 85.6* | 6.6 | -3.7 | -5.8 | -2.4 | 89.9* | 0.0 | GFP quench dose=>67.5
CC(C)CCNC(=O)c1c(N)n(CC2CCCO2)c2nc3ccccc3nc12 (stereo not given) | 1.8 | 7.7 | -14.8 | 5.5 | -2.2 | -6.5 | / | /
Cc1ccc(-n2c(=S)[nH]c3ccccc3c2=O)cc1C | / | -4.2 | -2.9 | / | -3.0 | -1.6 | / | /
O=c1[nH]c2ccccc2n1C1CCN(C(c2ccccc2)c2nnnn2-c2ccc3c(c2)OCCO3)CC1 (stereo not given) | / | 6.3 | 8.4 | / | 0.3 | 1.6 | / | /
O=c1[nH]c2ccccc2n1C1CCN(C(c2nnnn2-c2ccc3c(c2)OCCO3)C2CC2)CC1 (stereo not given) | / | 17.2* | 1.6 | / | -4.4 | -1.1 | 19.9* | 0.8 | GFP quench dose=>67.6
COC(=O)CCCCC1SCC(NC(=O)c2ccccc2)C1Cl (stereo not given) | 37.6 | 9.2* | 2.2 | -7.3 | -0.8 | -1.8 | 13.5* | -1.9
CCCCn1c(NC(=O)c2ccc(Br)o2)c(C(=O)OCC)c2nc3ccccc3nc21 | 7.5 | 7.3* | -29.3 | -69.7 | -3.9 | 4.4 | 4.9 | 1.2
CCN(C(=O)COC(=O)C(O)(c1ccccc1)c1ccccc1)c1c(N)n(Cc2ccccc2)c(=O)[nH]c1=O | 30.4 | 4.7 | 1.5 | -6.5 | -3.0 | 0.1 | / | /
Cc1ccc2c(c1Cl)NC(C(=O)O)C1CC(Sc3ccccc3[N+](=O)[O-])C(Cl)C21 (stereo not given) | 5.0 | 0.5 | 0.9 | 12.3 | / | / | / | /
COc1ccc(-n2nnnc2C(c2cccc(OC)c2OC)N2CCC(n3c(=O)[nH]c4ccccc43)CC2)cc1 (stereo not given) | / | 18.6* | 4.7 | / | -1.3 | -0.5 | 15.9* | 1.9
CN(C)c1ccc(C=C2C(=O)NC(=S)NC2=O)cc1[N+](=O)[O-] | 63.7* | -4.2 | 2.6 | 5.0 | -3.4 | -3.6 | / | / | Arr AP2 CP1=16.9;GST-FITC bead=6.5
COc1cccc(C(c2nnnn2-c2ccc3c(c2)OCCO3)N2CCC(n3c(=O)[nH]c4ccccc43)CC2)c1OC (stereo not given) | / | 19.9* | 7.0 | / | -0.6 | 5.0 | 18.9* | -1.1 | GFP quench dose=>67.5
Nc1c(C(=O)NCCN2CCOCC2)c2nc3ccccc3nc2n1Cc1ccccc1 | -5.3 | -4.8 | 11.8 | -6.3 | 2.5 | -2.1 | / | /
CC12CCC(O)CC1CCC1C2CCC2(C)C(C(=O)CO)CCC12 (stereo not given) | / | 2.0 | 1.7 | / | -4.0 | -2.6 | / | /
CCC(C)NC(=O)c1c(N)n(CCCOC)c2nc3ccccc3nc12 (stereo not given) | 8.1 | 27.0* | -38.5 | -4.5 | 13.1 | 10.4 | 2.0 | -0.6
CN(C(=O)Oc1cccc2ccccc12)C1C=CCC1 (stereo not given) | 3.1 | 3.0 | -9.1 | 3.8 | -8.7 | -1.7 | / | /
SMILES | Arr AP2 block | Rin1-Abl PPI inh | ABHD5-PLIN5 inh | B2AR ag | MBD2 inh | UHRF1 binding | Rin1-Abl confirm | GFP quench | others
CCN(CC)C(=O)c1ccc2c(c1)C1C(Cl)C(Sc3ccccc3[N+](=O)[O-])CC1C(C(=O)O)N2 (stereo not given) | 42.6 | 6.8* | 23.0* | -0.1 | / | / | -0.8 | 16.7*
Cc1ccc(N2C(=O)NC(=O)/C(=C/C=C/c3ccco3)C2=O)cc1 | 1.9 | 6.2* | 16.6 | 83.0* | -2.9 | 10.2 | 2.7 | 0.4
COc1cccc(/C=C2\N=C(c3cncc(Br)c3)OC2=O)c1 | -1.1 | -0.1 | -3.6 | 1.7 | 6.1 | 1.0 | / | /
COc1ccc(-n2nnnc2C(C2CC2)N2CCC(n3c(=O)[nH]c4ccccc43)CC2)cc1 (stereo not given) | / | 20.1* | 3.7 | / | -1.5 | 0.3 | 23.6* | 0.1 | GFP quench dose=>67.5
CC1C(OC(=O)CCC(=O)NC(C)(C)CO)O[C@H]2OC3(C)CC[C@H]4[C@H](C)CCC1C24OO3 (stereo not given in full) | -0.2 | 2.0 | -0.4 | 0.5 | -7.2 | -3.7 | / | /
COc1ccc(-n2nnnc2C(c2ccnc3ccccc23)N2CCC(n3c(=O)[nH]c4ccccc43)CC2)cc1 (stereo not given) | / | 3.6 | 16.0 | / | 0.7 | 0.5 | / | /
O=c1[nH]c(O)c(C=Nc2cccc(F)c2)c(=O)[nH]1 | -2.2 | 1.5 | 2.5 | -2.2 | -1.8 | -4.2 | / | /
CCOC(=O)C1(CCc2ccccc2)CCN(Cc2ccc3c(c2)OCCO3)CC1 | 4.3 | 2.9 | 0.1 | 0.9 | -4.5 | -2.0 | / | /
CNC(=O)Oc1c(C)[nH]ccc1=O | / | -1.8 | -4.0 | / | -2.5 | 3.0 | / | /
